From ChEMBL document CHEMBL1148614, “Synthesis and evaluation of 2-anilino-3-phenylsulfonyl-6-methylpyridines as corticotropin-releasing factor1 receptor ligands” (Bioorg Med Chem Lett, 2006)

Columns and labels:
[1] = target: T1, Corticotropin-releasing factor receptor 1 (Rattus norvegicus, UniProt P35353); test: Displacement of [125I]Tyr-o-CRF from CRF1 receptor in rat frontal cortex homogenates; format: tissue-based
T1 sequence (P35353 whole entry): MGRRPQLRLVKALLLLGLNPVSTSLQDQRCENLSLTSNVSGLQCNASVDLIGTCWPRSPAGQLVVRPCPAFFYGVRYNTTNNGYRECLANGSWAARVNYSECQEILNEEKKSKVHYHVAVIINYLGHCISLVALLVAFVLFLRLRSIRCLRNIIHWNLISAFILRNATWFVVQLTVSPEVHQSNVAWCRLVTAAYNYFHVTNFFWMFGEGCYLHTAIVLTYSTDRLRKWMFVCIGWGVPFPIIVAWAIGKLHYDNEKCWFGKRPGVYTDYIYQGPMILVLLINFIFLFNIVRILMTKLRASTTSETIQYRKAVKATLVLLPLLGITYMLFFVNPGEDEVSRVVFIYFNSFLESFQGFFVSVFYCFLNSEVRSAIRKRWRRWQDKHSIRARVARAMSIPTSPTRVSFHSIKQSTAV

[2] = Half life in Sprague-Dawley rat at 0.5 mg/kg, iv; format: ADME, organism-based; set-up: dose 0.5 mg/kg, route intravenous; settings: in vivo
[3] = AUC in Sprague-Dawley rat at 2.0 mg/kg, po; format: ADME, organism-based; set-up: dose 2 mg/kg, route oral; settings: plasma
Summary of the method: (§1)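 Cassette dosing in Sprague–Dawley rats (n = 3 per route). Oral dose 2 mg/kg, with plasma sampled at 0, 0.5, 1, 2, 4, 6, 8 and 24 h. Plasma drug levels measured by LC/MS/MS.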

Rattus norvegicus = test: Volume of distribution in Sprague-Dawley rat at 0.5 mg/kg, iv; format: ADME, organism-based; set-up: dose 0.5 mg/kg, route intravenous; settings: in vivo
[4] = Cmax in Sprague-Dawley rat at 2.0 mg/kg, po; format: ADME, organism-based; set-up: dose 2 mg/kg, route oral; settings: in vivo; summary of the method: as §1
[5] = Bioavailability in Sprague-Dawley rat at 2.0 mg/kg, po; format: ADME, organism-based; settings: in vivo; summary of the method: as §1
[6] = Clearance in Sprague-Dawley rat at 0.5 mg/kg, iv; format: ADME, organism-based; set-up: dose 0.5 mg/kg, route intravenous; settings: in vivo

Ki [1] | SMILES | further results
> 10000 nM | Cc1cc(C)c(Nc2nc(C)cc(C)c2S(=O)(=O)c2ccccc2C)c(C)c1 | –
> 10000 nM | Cc1ccc(S(=O)(=O)c2ccc(Nc3c(C)cc(C)cc3C)nc2C)cc1 | –
34 nM | COc1cc(COc2ccc(S(=O)(=O)c3ccc(C)nc3Nc3c(C)cc(C)cc3C)cc2)cc(OC)c1 | –
268 nM | Cc1cc(C)c(Nc2nc(C)ccc2S(=O)(=O)c2ccc(OC(F)(F)F)cc2)c(C)c1 | –
249 nM | COc1cccc(S(=O)(=O)c2ccc(C)nc2Nc2c(C)cc(C)cc2C)c1 | –
635 nM | Cc1cc(C)c(Nc2nc(C)ccc2S(=O)(=O)c2ccc(OCCCC#N)cc2)c(C)c1 | –
75 nM | Cc1cc(C)c(Nc2nc(C)ccc2S(=O)(=O)c2ccc(OCc3cccc(C#N)c3)cc2)c(C)c1 | –
395 nM | Cc1cc(C)c(Nc2nc(C)ccc2S(=O)(=O)c2ccc(OCCCCC#N)cc2)c(C)c1 | –
145 nM | Cc1ccc(S(=O)(=O)c2ccc(C)nc2Nc2c(C)cc(C)cc2C)cc1 | –
32 nM | Cc1cc(C)c(Nc2nc(C)ccc2S(=O)(=O)c2ccc(OCc3ccccc3)cc2)c(C)c1 | half-life [2]: 3 h; AUC [3]: 0.167 µM·h; Vss (Rattus norvegicus): 10 L/kg; Cmax [4]: 42 nM; bioavailability [5]: 18%; clearance [6]: 78.3 mL/min/kg
49 nM | COC(=O)c1cccc(COc2ccc(S(=O)(=O)c3ccc(C)nc3Nc3c(C)cc(C)cc3C)cc2)c1 | –
52 nM | CCc1ccc(S(=O)(=O)c2ccc(C)nc2Nc2c(C)cc(C)cc2C)cc1 | half-life [2]: 5.1 h; AUC [3]: 0.347 µM·h; Vss (Rattus norvegicus): 25 L/kg; Cmax [4]: 72 nM; bioavailability [5]: 35%; clearance [6]: 86.7 mL/min/kg
157 nM | Cc1cc(C)c(Nc2nc(C)ccc2S(=O)(=O)c2ccc(OCc3ccc(C#N)cc3)cc2)c(C)c1 | –
857 nM | Cc1cc(C)c(Nc2nc(C)ccc2S(=O)(=O)Cc2ccc(Cl)cc2)c(C)c1 | –
198 nM | COc1ccc(S(=O)(=O)c2ccc(C)nc2Nc2c(C)cc(C)cc2C)cc1 | –
17 nM | COc1ccccc1COc1ccc(S(=O)(=O)c2ccc(C)nc2Nc2c(C)cc(C)cc2C)cc1 | half-life [2]: 3.5 h; AUC [3]: 0.176 µM·h; Vss (Rattus norvegicus): 8 L/kg; Cmax [4]: 48 nM; bioavailability [5]: 16%; clearance [6]: 58.3 mL/min/kg
1780 nM | Cc1ccc(S(=O)(=O)c2c(C)cc(C)nc2Nc2c(C)cc(C)cc2C)cc1 | –
5170 nM | Cc1cccc(S(=O)(=O)c2c(C)cc(C)nc2Nc2c(C)cc(C)cc2C)c1 | –
250 nM | Cc1cc(C)c(Nc2nc(C)ccc2S(=O)(=O)c2ccc(OCc3ccccn3)cc2)c(C)c1 | –
132 nM | Cc1cc(C)c(Nc2nc(C)ccc2S(=O)(=O)c2cccc(OCc3ccccc3)c2)c(C)c1 | –
1080 nM | Cc1cc(C)c(Nc2nc(C)ccc2S(=O)(=O)c2ccc(CO)cc2)c(C)c1 | –
119 nM | C=CCOc1ccc(S(=O)(=O)c2ccc(C)nc2Nc2c(C)cc(C)cc2C)cc1 | –
> 10000 nM | Cc1cc(C)c(Nc2nc(C)cc(C)c2S(=O)(=O)c2ccccc2)c(C)c1 | –
58 nM | COc1cccc(COc2ccc(S(=O)(=O)c3ccc(C)nc3Nc3c(C)cc(C)cc3C)cc2)c1 | –
